The list is not random: actives were taken first. Their share in the collection is about 1.5%.
APJ ag: agonists of human apelin receptor APJ, primary screen, CHO-K1 cells, PathHunter beta-arrestin, luminescence. activation, % at 20 µM. 330,000 tested, 0.11% active. 0% DMSO wells, 100% apelin;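 active = activation more than six SD over the plate average, tested at 20 µM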
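Assay system: engineered CHO-K1 APJ arrestin reporter cells; Amount: 1000 CHO-K1 reporter cells seeded per well; Dosing: one dose, 20 µM compound, 1% DMSO; Times: compound stimulation 90 min at 25 °C, detection 60 min; Measured by: luminescent beta-gal fragment complementation, chemiluminescent substrate; Read-out: APJ–arrestin association signal; Controls: DMSO vs Apelin-13 10 nM.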
HTR2A ag: mouse Htr2a agonists via beta-arrestin recruitment, primary screen, cell-based, luminescence. AID 624169, 2012. activation, % at 7.6 µM. 360,000 tested, 0.66% active. CHO-K1 mHTR2A beta-arrestin complementation; percent of 30 µM serotonin response;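 active = activation above a run cutoff, the mean activation of all tested compounds plus 3 SD, cut at about 14% in these data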
APJ antag: antagonists of human apelin receptor APJ, primary screen, CHO-K1 cells, beta-arrestin complementation, luminescence; P35414; inhibition, % at 20 µM; 330,000 tested, 0.32% active; AID 2521, 2010;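 active = inhibition above about 40% at 20 µM, limit read from the data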;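 note: cells challenged with 10 nM apelin-13 agonist together with compound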
CCR6 antagonist: CCR6 receptor antagonists, primary screen, cell-based, CHO-K1, luminescence, beta-arrestin, uHTS. C-C chemokine receptor type 6 (Homo sapiens), P51684. CHO-K1 CCR6 PathHunter beta-arrestin, CCL20-stimulated. inhibition, % at 20 µM. 340,000 tested, 0.49% active. AID 493098, 2011;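 active = compounds whose inhibition of the agonist-driven luminescence signal at 20 µM reaches about 50%, limit read from the data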;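 note: cells stimulated with CCL20 at 14 nM final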
CXCR6 block: CXCR6 receptor inhibitors, primary screen, cell-based, beta-arrestin, luminescence, CHO-K1 PathHunter, 1536-well; C-X-C chemokine receptor type 6 (Homo sapiens), O00574; inhibition, % at 20 µM; 360,000 tested, 0.36% active; AID 602244, 2012; in the data active = inhibition above about 34%, passing the limit was not always enough;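 note: antagonist mode with CXCL16 agonist at 10 nM final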
NTR1 ag: agonists of human NTR1, primary screen, imaging, U2OS cells, beta-arrestin-GFP, high content; Neurotensin receptor type 1 (Homo sapiens), P30989; AID 493036, 2011; 330,000 tested, 0.17% active; NTR1-U2OS beta-arrestin-GFP spot imaging, agonist mode; activation, % at 20 µM;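 active = activation at or above 40% of the spot to cytoplasm intensity ratio, with at least 20 cells analyzed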
MOR ag counter: OPRM1 agonists via beta-arrestin recruitment, confirmation, counter-screen for mouse HTR2A agonist project, cell-based, luminescence, single concentration | shares compounds with HTR2A ag | U2OS OPRM1 beta-arrestin PathHunter; DMSO 0%, DAMGO 9.3 µM 100% | activation, % at 9.3 µM | 2,300 tested, 5.3% active | AID 624380, 2012;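 active = mean activation above the mean of DMSO-only wells plus 3 SD, cut at about 0.5% in these data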
Target sequence (P35372 whole entry, looked up): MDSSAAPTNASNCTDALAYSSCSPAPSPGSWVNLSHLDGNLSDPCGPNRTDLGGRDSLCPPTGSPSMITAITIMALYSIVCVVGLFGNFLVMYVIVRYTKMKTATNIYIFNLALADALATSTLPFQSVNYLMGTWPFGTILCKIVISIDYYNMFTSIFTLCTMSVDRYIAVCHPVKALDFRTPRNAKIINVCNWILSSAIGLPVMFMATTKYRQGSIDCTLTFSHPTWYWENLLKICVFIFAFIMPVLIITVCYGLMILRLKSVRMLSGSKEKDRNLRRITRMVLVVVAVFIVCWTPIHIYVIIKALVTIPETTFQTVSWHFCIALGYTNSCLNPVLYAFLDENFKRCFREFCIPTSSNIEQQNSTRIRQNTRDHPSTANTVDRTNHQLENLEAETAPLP
HTR2A ag conf: mouse HTR2A agonists, beta-arrestin recruitment, confirmation, cell-based, luminescence, CHO-K1 PathHunter, triplicate; shares compounds with HTR2A ag; DMSO 0%, 30 µM serotonin 100%; activation, % at 7.6 µM; 2,300 tested, 19% active; AID 624381, 2012;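 active = mean activation across triplicates above the hit threshold derived in the original primary screen, cut at about 15% in these data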
A number is an active result; i = inactive; nt = no result shown.

SMILES | APJ ag | HTR2A ag | APJ antag | CCR6 antagonist | CXCR6 block | NTR1 ag | MOR ag counter | HTR2A ag conf
CC(=O)OCCNC(=O)c1cc2ccccc2oc1=O | i | i | i | i | i | i | nt | nt
CC(C)C[C@H]1C(=O)N2CCC[C@H]2[C@]2(O)O[C@](NC(=O)C3C=C4c5cccc6[nH]c(Br)c(c56)C[C@H]4N(C)C3)(C(C)C)C(=O)N12 (some centres undefined) | i | 48 | i | i | i | i | i | 174
COc1ccc2[nH]cc(CCNC(=O)CS(=O)(=O)Cc3ccccc3)c2c1 | i | i | i | i | i | i | nt | nt
Cc1ccc(-c2c(C(=O)N/N=C/c3c[nH]c4ccccc34)nnn2-c2nonc2N)cc1 | i | i | i | i | i | i | nt | nt
COc1ccc(C)cc1NC(=O)c1ccc(CN2CCN(c3ccccc3)CC2)cc1 | i | 36 | i | i | i | i | i | 61
NS(=O)(=O)c1ccc(CCNC(=O)c2ccc(Cn3c(=O)[nH]c4ccccc4c3=O)cc2)cc1 | i | i | i | i | i | i | nt | nt
COc1ccc(-c2c(C#N)c(SCc3c(C)noc3C)nc3c2C(=O)CC(C)(C)C3)cc1 | i | 18 | i | i | i | i | i | i
CCOc1ccc(NC(=O)CCN2CCN(c3ccccc3F)CC2)cc1 | i | 21 | i | i | i | i | i | 45
O=C1NC[C@H](CC2CCCCC2)N(CCc2cccc3ccccc23)C1=O | nt | i | nt | nt | i | nt | nt | nt
Cc1cccc(N2C(=O)C(Cc3ccccc3)NC2=S)c1 (centres undefined) | i | i | i | i | i | i | nt | nt
O=C1CC(c2ccccc2)=NN1c1ccccc1 | nt | 14.8 | nt | i | i | nt | i | i
CCCCCCSc1cc(C)nc2ncnn12 | i | 21 | i | i | i | i | i | i
CCOC(=O)CCCNC(=O)COc1ccccc1C#N | i | 19 | i | i | i | i | i | i
CC1=NOC(=O)/C1=C\c1ccc(-c2ccc(Br)cc2C(=O)O)o1 | i | i | i | i | i | i | nt | nt
Cc1cccn2c(=O)nc(SCC(=O)Nc3ccc4c(c3)OCO4)nc12 | i | i | i | i | i | i | nt | nt
CN1CCN(C(c2ccccn2)c2cc(Cl)c3cccnc3c2O)CC1 (centres undefined) | i | i | i | i | i | i | nt | nt
Cc1ccc(OCC(=O)OC(C)C(=O)NC2CCCCC2C)cc1C (centres undefined) | i | i | i | i | i | i | nt | nt
Cc1ccc(N(CC(=O)NCc2ccco2)C(=O)CCC(=O)Nc2nccs2)c(C)c1 | i | i | i | i | i | i | nt | nt
COCCNC(=O)C1(C)CCCN(CCC(=O)c2ccc(Br)cc2)C1 (centres undefined) | nt | i | nt | nt | i | nt | nt | nt
COc1cccc(CN2CCN(c3ncccn3)CC2)c1OC | i | 25 | i | i | i | i | i | 81
CCCCn1c(N)c(N(CC)C(=O)CCc2ccccc2)c(=O)[nH]c1=O | i | i | i | i | i | i | nt | nt
c1cnc(N2CCN(Cc3c[nH]c4ccccc34)CC2)nc1 | i | 29 | i | i | i | i | i | 93
C[C@H](CO)N1C[C@H](C)[C@H](CN(C)Cc2cncnc2)Oc2cc(Br)ccc2S1(=O)=O | nt | 18 | nt | nt | i | nt | i | i
C=CCn1c(SCC(=O)c2ccc(OC)cc2)nnc1-c1ccc2c(c1)OCO2 | i | i | i | i | i | i | nt | nt
COc1cc(Cl)c(C)cc1NC(=O)CSc1sc2c(O)cc(=O)[nH]c2c1C#N | i | i | i | i | i | i | nt | nt
SMILES | APJ ag | HTR2A ag | APJ antag | CCR6 antagonist | CXCR6 block | NTR1 ag | MOR ag counter | HTR2A ag conf
COCCN(CCOC)C(=O)COC(=O)c1cc([N+](=O)[O-])ccc1Cl | i | i | i | i | i | i | nt | nt
c1ccc(COc2cccc(CN3CCN(c4ccccn4)CC3)c2)cc1 | i | 35.9 | i | i | i | i | i | 93.2
C=CCn1c(SCC(=O)c2ccc(Cl)cc2)nnc1-c1ccc2c(c1)OCO2 | i | 32 | i | i | i | i | i | i
COC(=O)[C@@]1(Cc2ccc(OC)cc2)[C@@H]2[C@@H](CC(=O)[C@H]2CC(=O)C(=O)N(C)C)CN1C(=O)c1ccccc1 | i | 18 | i | i | i | i | i | i
O=S1(=O)CC(N2CCN(Cc3ccccc3F)CC2)CN1Cc1cn(Cc2cccc(Cl)c2)nn1 (centres undefined) | nt | 15 | nt | nt | i | nt | i | i
O=C(O)/C=C/C(=O)NCCc1cccc(Cl)c1 | i | 26 | i | i | i | i | i | i
O=C(O)COc1ccccc1C=NNc1ccc([N+](=O)[O-])cc1S(=O)(=O)Nc1ccc(Cl)cc1 | i | i | i | i | i | i | nt | nt
COC(OC)c1ccc(C#N)c(=O)[nH]1 | i | i | i | i | i | i | nt | nt
CCc1nc2ccc(C(=O)N(C)CC(=O)Nc3cccc(F)c3)cc2nc1CC | i | i | i | i | i | i | nt | nt
CCOc1ccc(-n2c(=S)sc3c(=O)[nH]c(SCC(=O)C(C)(C)C)nc32)cc1 | i | 17.0 | i | i | i | i | i | i
Cc1nc2ccccc2n1CC(=O)OCC(=O)NCc1ccccc1 | i | 15 | i | i | i | i | i | i
CC(c1ccccc1)N(C)CC(=O)NC(=O)NCCC1=CCCCC1 (centres undefined) | i | i | i | i | i | i | nt | nt
Cc1cccc(CN2CCN(c3ccccn3)CC2)c1 | i | 31.5 | i | i | i | i | i | 92.3
CC1CCN(c2nc3c(c(=O)[nH]c(=O)n3C)n2CCSc2ncccn2)CC1 | nt | 60 | nt | i | i | nt | i | i
O=[N+]([O-])c1cc(Br)cc(/C=N/n2cnnc2)c1O | i | i | i | i | i | i | nt | nt
COc1cc(/C=C2\C(=N)N3N=C(S(C)(=O)=O)SC3=NC2=O)ccc1OCCOc1ccc(C)cc1 | i | 16 | i | i | i | i | i | i
CCOC(=O)c1sc(NC(=O)C2CC(=O)N(c3ccc4c(c3)OCCO4)C2)nc1C (centres undefined) | i | i | i | i | i | i | nt | nt
Cc1cc(NC(=O)CSCC(=O)OCC(=O)c2ccc(Br)cc2)no1 | nt | i | nt | nt | i | nt | nt | nt
CC(C)c1cc(=O)[nH]c(N2CCN(Cc3ccc4c(c3)OCO4)CC2)n1 | i | 20 | i | i | i | i | i | 19
C[N+](C)=C1SCC(C)(/C=N/O)S1 (centres undefined) | i | i | i | i | i | i | nt | nt
COc1ccc(C)cc1NC(=O)CCN1CCN(c2ccccc2F)CC1 | i | 18 | i | i | i | i | i | 57
